Assay results: ChEMBL document CHEMBL1150125, “Antiplasmodial activity of alkaloids from various strychnos species” (J Nat Prod, 2002)

How the values were obtained:
[1] = system: Plasmodium falciparum; assay: Antiplasmodial activity against chloroquine-sensitive Plasmodium falciparum FCA 20/ Ghana at 50 uM; conditions: read-out: INH
[2] = system: Plasmodium falciparum; assay: Antiplasmodial activity against chloroquine-resistant Plasmodium falciparum W2/Indochina by [3H]hypoxanthine uptake; assay type: functional, organism-based; conditions: Plasmodium falciparum, W2/Indochina
Outline: (§1)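 Asexual erythrocytic stages kept in continuous culture (Trager and Jensen method). Each sample run as eight 4-fold dilutions, final 20 to 0.0012 µg/mL, in duplicate. IC50 and IC90 derived; number of independent experiments per value given separately.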

[3] = system: HCT-116; assay: Cytotoxicity against human HCT116 cells after 72 hrs by WST1 assay; assay type: cell-based; conditions: HCT-116, 72 h
Outline: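 HCT-116 colon cancer cells were seeded at 5000 per well in medium containing the test drugs, with matched DMSO controls. After 72 h, WST-1 was added for 30 min at 37 °C. Absorbance was read against a cell-free medium plus WST-1 blank and expressed as percent of control. Two independent experiments were run, each in triplicate, and means ± SEM were calculated.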

[4] = Selectivity index, ratio of IC50 for human HCT116 cells to IC50 for chloroquine-resistant Plasmodium falciparum W2/Indochina; assay type: toxicity, cell-based, HCT-116; conditions: HCT116 cells versus Plasmodium falciparum W2/Indochina, read-out: Ratio IC50
Outline: (§2)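 Selectivity index = IC50 in HCT-116 cells / IC50 in P. falciparum. Cell IC50: 5000 HCT-116 cells per well with drug, DMSO controls, 72 h incubation, then WST-1 for 30 min at 37 °C. Absorbance read against a cell-free blank and expressed as percent of control. Two independent experiments, each in triplicate, means ± SEM.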

[5] = Selectivity index, ratio of IC50 for human HCT116 cells to IC50 for chloroquine-sensitive Plasmodium falciparum FCA 20/ Ghana; assay type: toxicity, cell-based, HCT-116; conditions: HCT116 cells versus Plasmodium falciparum FCA 20/Ghana, read-out: Ratio IC50; outline: as §2
[6] = system: Plasmodium falciparum; assay: Antiplasmodial activity against chloroquine-resistant Plasmodium falciparum FCB1-R/Colombia by [3H]hypoxanthine uptake; assay type: functional, organism-based; conditions: Plasmodium falciparum, FCB1-R/Colombia; outline: as §1
[7] = system: Plasmodium falciparum; assay: Antiplasmodial activity against chloroquine-sensitive Plasmodium falciparum FCA 20/ Ghana by [3H]hypoxanthine uptake; assay type: functional, organism-based; conditions: Plasmodium falciparum, FCA 20/ Ghana; outline: as §1
[8] = Selectivity index, ratio of IC50 for human HCT116 cells to IC50 for moderately chloroquine-resistant Plasmodium falciparum FCB1-R/Colombia; assay type: toxicity, cell-based, HCT-116; conditions: HCT116 cells versus Plasmodium falciparum FCB1-R/Colombia, read-out: Ratio IC50; outline: as §2

Row | SMILES | inhibition at 50 µM [1] | IC50 [2] | IC90 [2] | IC50 [3] | selectivity ratio [4] | selectivity ratio [5] | IC50 [6] | IC90 [6] | IC50 [7] | IC90 [7] | selectivity ratio [8]
1 | CC [ETHANE] | < 30% |  |  |  |  |  |  |  |  |  | 
2 | C/C=C1/CN2CCc3c([nH]c4ccccc34)[C@@H]2C[C@@H]1C1=CN2c3ccccc3[C@@]34CCN5CC6=CCO[C@@H]1[C@@H]([C@H]23)[C@H]6C[C@H]54 [LONGICAUDATINE] |  | 569 nM | 4830 nM | 4930 nM | 7.96 | 4.59 | 560 nM | 3640 nM | 986 nM | 3870 nM | 8.81
3 | CC[C@H]1CN2CCC3c4ccccc4NC3[C@H]2C[C@@H]1C[C@@H]1NCCc2c1[nH]c1ccccc21 (stereo partly specified) [OCHROLIFUANINE E] |  | 1900 nM | 6760 nM | 5700 nM | 3 | 20.7 | 702 nM | 2420 nM | 276 nM | 1490 nM | 8.12
4 | O=C1C[C@@H]2OCC=C3CN4[C@@H](C5=C[C@@H]6[C@@H]7N(C5=O)c5ccccc5[C@@]75CCN7C/C(=C/CO)[C@@H]6C[C@H]75)C[C@]56c7ccccc7N1[C@H]5[C@@H]2[C@H]3C[C@H]46 [STRYCHNOGUCINE B] |  | 85 nM | 358 nM | 15000 nM | 176 | 24.3 | 529 nM | 2240 nM | 617 nM | 3790 nM | 28.3
5 | CC[C@H]1CN2CCC3c4ccc(O)c([C@@H]5CCCN5C)c4NC3[C@@H]2C[C@@H]1C[C@H]1c2[nH]c3ccccc3c2CCN1C (stereo partly specified) [ISOSTRYCHNOPENTAMINE] |  | 152 nM | 628 nM | 7470 nM | 49.1 | 62.3 | 104 nM | 386 nM | 120 nM | 450 nM | 71.8
